The values that follow come from publication PMC5511061 (ACS infectious diseases, 2017).

Some results are limits rather than exact numbers.

The term EC50 denotes the concentration that produces a half-maximal response. By IC50 is commonly meant the midpoint of a concentration-inhibition curve. A lower IC50 goes with higher potency. The Papp A→B is the apparent permeability from the apical to the basolateral side of a cell layer. In general, half-life refers to the time in which the quantity being followed falls by half. Read a high half-life as slow loss.

The test system of one data set is HsAdoMetDC. The conditions noted are these: human versus T. brucei enzyme; cited from earlier work.
The subject of a further data set is T. brucei cells. Put plainly: Rescue of cell growth inhibition with spermidine. Type of data set: cell-based, Trypanosoma brucei.
The test system of data set [1] is T. brucei brucei Lister 427 bloodstream-form (BSF) cells. Put plainly: T. brucei cell viability growth assay. Type of data set: cell-based, Trypanosoma brucei brucei.
The test system of data set [2] is prozyme levels in T. brucei cells. Kind of data set: Western blotting analysis of prozyme expression levels in treated cells. The data set is classed as cell-based, Trypanosoma brucei. The following applies: cells grown 24 h with 1–2 × EC50 of compound versus vehicle. The procedure, abridged: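 Bloodstream-form T. brucei treated 24 h with test compound; DMSO vehicle as neutral control and a reference AdoMetDC inhibitor as positive control. Cells harvested, lysed and run on SDS-PAGE. Blots probed with rabbit polyclonal anti-T. brucei prozyme (1000-fold dilution, Tris-buffered saline, 5% blocker). Membrane cut by molecular-weight marker; upper section probed with rabbit anti-BiP (100,000-fold) as loading control. Prozyme compared with vehicle.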
Background: In western blotting, separated proteins are transferred to a membrane and probed.

In data set [3] the target is T1, human AdoMetDC (HsAdoMetDC) (Homo sapiens, UniProt P17707).
T1 sequence (P17707 1-334): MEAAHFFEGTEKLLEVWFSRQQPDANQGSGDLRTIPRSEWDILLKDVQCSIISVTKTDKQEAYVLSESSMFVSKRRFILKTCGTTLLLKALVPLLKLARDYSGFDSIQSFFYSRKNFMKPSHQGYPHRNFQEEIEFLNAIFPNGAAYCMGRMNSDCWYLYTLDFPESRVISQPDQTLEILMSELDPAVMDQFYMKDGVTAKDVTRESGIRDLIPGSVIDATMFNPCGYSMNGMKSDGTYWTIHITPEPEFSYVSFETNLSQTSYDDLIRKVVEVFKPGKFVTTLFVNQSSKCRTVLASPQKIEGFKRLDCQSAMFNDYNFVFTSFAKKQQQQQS
Kind of data set: RapidFire-MS end-point AdoMetDC activity assay, human enzyme. The data set is classed as biochemical.

Data set [4] relates to P-glycoprotein (human MDR1). Put plainly: MDCKII-hMDR1 monolayer permeability assay. The data set is classed as in vitro ADME. The following applies: dog, MDCK-MDR1.
Data set [5] in a line: In vitro metabolic stability in hepatic microsomes, mouse. Type of data set: in vitro ADME. The following applies: male, CD-1, mouse.
The nature of data set [6]: In vitro metabolic stability in hepatic microsomes, human. The data set is classed as in vitro ADME. The conditions noted are these: both.

With `Cl.Cl.Cl.N=C(N)c1cccc(/C=N/N=C(\N)N/N=C/c2cccc(C(=N)N)c2)c1` [CGP 40215A], in the data set on HsAdoMetDC, the “fold more potent against HsAdoMetDC” value is given as 500 fold.

Consider `Cc1nc2c(N)ncnc2n1[C@@H]1O[C@H](CN(C)C/C=C\CN)[C@@H](O)[C@H]1O` [Compound 1], for which the EC50 turned out to be 0.3 nM with T. brucei cells (Trypanosoma brucei, read-out: T. brucei cell EC50, – Spd) and 1.8 nM in data set [1] (Trypanosoma brucei, 48 h, read-out: T. brucei cell EC50). For the same compound, the “rescue of cell growth inhibition by spermidine supplementation” value in the data set with T. brucei cells (over 100× EC50 concentrations of compound, 1 mM spermidine) is recorded as “full rescue”. In data set [1], the “EC50 fold below measured IC50 on the enzyme” value is 100 fold. The Prozyme induction entry in data set [2] is recorded as “yes”. Moreover, the IC50 in data set [3] is 110 nM. The Papp A→B in data set [4] stood at 1.1 ×10⁻⁶ cm/s. Besides, the half-life at 1 μM in data set [5] and in data set [6] was more than 1.5 h throughout.
